Source: ChEMBL document CHEMBL4118224, “Design and Synthesis of a Novel Series of Orally Bioavailable, CNS-Penetrant, Isoform Selective Phosphoinositide 3-Kinase γ (PI3Kγ) Inhibitors with Potential for the Treatment of Multiple Sclerosis (MS)” (J Med Chem, 2018)
Calls of active or inactive are those of the source. The rule behind the calls is not given here.

Experiments:
[1] = biological target: T1, Phosphatidylinositol 4,5-bisphosphate 3-kinase catalytic subunit gamma isoform (Homo sapiens, UniProt P48736); assay: Inhibition of PI3Kgamma (unknown origin) using PIP2 as substrate after 15 mins in presence of [33P-ATP] by liquid scintillation counting method
T1 sequence (P48736 whole entry, canonical isoform): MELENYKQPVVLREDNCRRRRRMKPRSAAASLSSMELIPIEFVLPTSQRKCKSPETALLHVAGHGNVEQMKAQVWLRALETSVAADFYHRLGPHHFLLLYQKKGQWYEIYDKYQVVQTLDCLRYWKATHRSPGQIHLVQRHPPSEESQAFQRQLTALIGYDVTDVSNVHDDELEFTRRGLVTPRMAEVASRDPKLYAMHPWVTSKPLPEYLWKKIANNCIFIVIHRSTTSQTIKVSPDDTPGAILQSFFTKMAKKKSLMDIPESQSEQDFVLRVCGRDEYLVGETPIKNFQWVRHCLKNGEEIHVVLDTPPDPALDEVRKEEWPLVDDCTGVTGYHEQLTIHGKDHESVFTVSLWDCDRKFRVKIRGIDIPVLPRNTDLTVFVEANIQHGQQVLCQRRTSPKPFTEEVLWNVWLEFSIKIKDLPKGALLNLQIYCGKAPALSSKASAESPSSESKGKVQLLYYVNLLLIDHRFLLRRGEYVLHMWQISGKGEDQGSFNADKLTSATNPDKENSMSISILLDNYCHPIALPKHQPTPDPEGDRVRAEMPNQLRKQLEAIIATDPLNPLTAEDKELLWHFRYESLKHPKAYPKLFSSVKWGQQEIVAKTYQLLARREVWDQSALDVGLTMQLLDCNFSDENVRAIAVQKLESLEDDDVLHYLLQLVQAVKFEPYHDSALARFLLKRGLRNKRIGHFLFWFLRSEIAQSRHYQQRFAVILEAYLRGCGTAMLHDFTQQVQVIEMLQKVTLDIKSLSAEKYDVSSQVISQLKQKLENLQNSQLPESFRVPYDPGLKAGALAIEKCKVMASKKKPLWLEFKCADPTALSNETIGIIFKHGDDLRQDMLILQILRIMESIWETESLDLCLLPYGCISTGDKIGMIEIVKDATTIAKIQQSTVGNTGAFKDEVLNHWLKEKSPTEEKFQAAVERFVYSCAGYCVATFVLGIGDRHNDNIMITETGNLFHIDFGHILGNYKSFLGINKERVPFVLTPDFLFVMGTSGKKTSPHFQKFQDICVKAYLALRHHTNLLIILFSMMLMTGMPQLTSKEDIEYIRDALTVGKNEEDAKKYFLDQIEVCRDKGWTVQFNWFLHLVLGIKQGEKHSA

Homo sapiens [2] = organism: Homo sapiens; assay: Selectivity ratio of Ki for PI3Kalpha (unknown origin) to Ki for PI3Kgamma (unknown origin)
Homo sapiens [3] = organism: Homo sapiens; assay: Selectivity ratio of Ki for PI3Kbeta (unknown origin) to Ki for PI3Kgamma (unknown origin)
Homo sapiens [4] = organism: Homo sapiens; assay: Selectivity ratio of Ki for PI3Kdelta (unknown origin) to Ki for PI3Kgamma (unknown origin)
[5] = Clearance in iv dosed rat; format: ADME, organism-based; conditions: in vivo
In short: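 Rat, dog and monkey PK after dosing; clearance in mL/min/Kg.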

[6] = Half life in iv dosed rat; format: ADME, organism-based; conditions: in vivo
[7] = biological target: T1, Phosphatidylinositol 4,5-bisphosphate 3-kinase catalytic subunit gamma isoform; assay: Inhibition of PI3Kgamma in human THP1 cells assessed as inhibition of MCP1-induced Akt phosphorylation at […] residue preincubated for 1 hr followed by MCP1 stimulation for 3 mins by FACS analysis; format: cell-based
In short: (§1)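 Akt phosphorylation was induced by MCP-1 in THP-1 cells or in splenocytes.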

MDR1 = assay: Efflux ratio of permeability from basolateral to apical over apical to basolateral side in MDCK cells harboring MDR1; format: ADME, cell-based, Canis lupus familiaris; conditions: dog
In short: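 MDR1-MDCK monolayers; bidirectional transport. A-B permeability in x10-6 cm/s; efflux taken as the B-A/A-B ratio.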

[8] = Intrinsic clearance in rat hepatocytes assessed per million cells; format: ADME, cell-based, Hepatocyte; conditions: read-out: CLH
In short: (§2)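 Intrinsic clearance in rat, dog, monkey and human hepatocytes; units µL/min/M cells.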

[9] = Intrinsic clearance in human hepatocytes assessed per million cells; format: ADME, cell-based, Hepatocyte; conditions: read-out: CLH; in short: as §2
[10] = Lipophilicity, log D of the compound at pH 7.4; format: physicochemical; conditions: buffer
[11] = biological target: Phosphatidylinositol-4,5-bisphosphate 3-kinase, catalytic subunit gamma (Rattus norvegicus, UniProt D3ZFJ0); assay: Inhibition of PI3Kgamma in rat spleenocytes assessed as inhibition of MCP1-induced Akt phosphorylation at […] residue preincubated for 1 hr followed by MCP1 stimulation for 3 mins by FACS analysis; format: cell-based; in short: as §1
Phosphatidylinositol-4,5-bisphosphate 3-kinase, catalytic subunit gamma, sequence (D3ZFJ0 whole entry, the tested form may be a part): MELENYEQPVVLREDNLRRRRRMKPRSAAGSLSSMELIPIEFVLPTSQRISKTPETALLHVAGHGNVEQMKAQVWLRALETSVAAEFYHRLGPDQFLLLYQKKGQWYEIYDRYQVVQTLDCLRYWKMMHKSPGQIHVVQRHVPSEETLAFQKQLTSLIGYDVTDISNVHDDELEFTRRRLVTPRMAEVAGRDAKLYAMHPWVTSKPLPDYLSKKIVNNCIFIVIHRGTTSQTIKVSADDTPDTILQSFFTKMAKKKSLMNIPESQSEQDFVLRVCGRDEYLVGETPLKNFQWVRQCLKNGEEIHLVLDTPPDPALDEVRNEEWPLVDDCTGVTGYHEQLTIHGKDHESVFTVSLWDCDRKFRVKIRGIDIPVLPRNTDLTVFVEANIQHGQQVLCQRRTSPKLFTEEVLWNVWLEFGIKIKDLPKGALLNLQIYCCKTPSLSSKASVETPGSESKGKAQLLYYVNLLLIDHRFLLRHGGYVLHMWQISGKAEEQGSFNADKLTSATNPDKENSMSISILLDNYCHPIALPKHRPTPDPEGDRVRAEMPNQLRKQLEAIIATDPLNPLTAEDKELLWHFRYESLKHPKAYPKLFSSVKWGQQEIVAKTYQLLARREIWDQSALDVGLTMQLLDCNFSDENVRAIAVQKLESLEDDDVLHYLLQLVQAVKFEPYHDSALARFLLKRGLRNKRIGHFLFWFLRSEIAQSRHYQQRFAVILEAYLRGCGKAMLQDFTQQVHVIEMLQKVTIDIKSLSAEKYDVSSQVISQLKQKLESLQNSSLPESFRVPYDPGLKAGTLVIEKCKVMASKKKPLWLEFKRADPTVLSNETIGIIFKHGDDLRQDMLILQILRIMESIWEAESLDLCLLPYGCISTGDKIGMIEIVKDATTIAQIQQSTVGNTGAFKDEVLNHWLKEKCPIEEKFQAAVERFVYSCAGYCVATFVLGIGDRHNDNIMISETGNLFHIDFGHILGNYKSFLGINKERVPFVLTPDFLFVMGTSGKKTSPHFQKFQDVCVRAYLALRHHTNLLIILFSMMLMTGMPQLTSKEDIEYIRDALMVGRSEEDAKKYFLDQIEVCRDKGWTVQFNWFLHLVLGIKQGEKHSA

Mus musculus [12] = assay: Anti-inflammatory activity in MOG (35 to 55 residues)-induced EAE C57BL/6 mouse model assessed as inhibition of development of clinical symptoms at 3 to 30 mg/kg, po bid […]; format: functional, organism-based
In short: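 C57BL6 mice immunized with myelin oligodendrocyte glycoprotein in complete Freund's adjuvant containing Mycobacterium tuberculosis. Oral dosing BID at 3, 10 and 30 mg/Kg began at a clinical score of 0.5-1. Vehicle and positive-control groups were run alongside. Read-out: clinical EAE score plotted against time after onset.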

Mus musculus [13] = assay: Anti-inflammatory activity in MOG (35 to 55 residues)-induced EAE C57BL/6 mouse model assessed as inhibition of development of clinical symptoms at 1 mg/kg, po qd measured on day 8 post MOG (35 to 55 residues) immunization; format: functional, organism-based

Compound | Ki [1] [µM] | Ratio Ki (Homo sapiens [2]) | Ratio Ki (Homo sapiens [3]) | Ratio Ki (Homo sapiens [4]) | further results
COc1cc(-c2ccc3c(n2)C(C)(C)N(c2cnn(CC(F)(F)F)c2)C3=O)cnc1OC | 0.011 | 33 | 12 | 10 | clearance [5]: 6.3 mL/min/kg; half-life [6]: 6.6 h; IC50 [7]: 0.34 µM
COc1cc(-c2ccc3c(n2)CN(c2cnn(C)c2)C3=O)cnc1OC | 0.06 | 5 | 9 | 3 | efflux ratio (MDR1): 2.5
COc1cc(-c2ccc3c(n2)CN(c2cnn(CCC#N)c2)C3=O)cnc1OC | 0.02 | 11 | 10 | 4 | 
COc1cc(-c2ccc3c(c2)CN(c2cccc(CC#N)c2)C3=O)cnc1OC | 0.035 | 40 | 11 | 16 | hepatocyte CLint [8]: 88 µL/min/1e6 cells; hepatocyte CLint [9]: 30 µL/min/1e6 cells; clearance [5]: 160 mL/min/kg
COc1ccc(-c2ccc3c(c2)CN(c2cccc(CC#N)c2)C3=O)cc1OC | 0.16 | > 25 | > 25 | 7 | hepatocyte CLint [8]: 111 µL/min/1e6 cells; hepatocyte CLint [9]: 26 µL/min/1e6 cells; clearance [5]: 116 mL/min/kg; logD [10]: 4.1
COc1cc(-c2ccc3c(n2)CN(c2cnn(CC(F)(F)F)c2)C3=O)cnc1OC | 0.004 |  |  |  | IC50 [7]: 0.28 µM
COc1cc(-c2ccc3c(n2)CN(c2cnn(CC(F)F)c2)C3=O)cnc1OC | 0.009 | 22 | 12 | 5 | 
COc1cc(-c2ccc3c(n2)CN(c2cnn(C(C)(C)C#N)c2)C3=O)cnc1OC | 0.028 | 15 | 25 | 10 | 
COc1cc(-c2ccc3c(n2)[C@@H](C)N(c2cnn(CC(F)(F)F)c2)C3=O)cnc1OC |  |  |  |  | IC50 [11]: 0.21 µM; Activity (Mus musculus [12]): Active
COc1cc(-c2ccc3c(n2)CN(c2cnn(CC#N)c2)C3=O)cnc1OC | 0.003 to 0.004 |  |  |  | 
COc1cc(-c2ccc3c(n2)CN(c2cn[nH]c2)C3=O)cnc1OC | 0.011 | 34 | 32 | 42 | 
COc1cc(-c2ccc3c(c2)CN(c2cnn(CC#N)c2)C3=O)cnc1OC | 0.006 | 51 | 27 | 17 | clearance [5]: 56 mL/min/kg
CCCCCCCCc1ccc(CCC(N)(CO)CO)cc1 |  |  |  |  | Activity (Mus musculus [13]): Active
CCn1cc(N2Cc3nc(-c4cnc(OC)c(OC)c4)ccc3C2=O)cn1 | 0.008 | 25 | 39 | 14 | 
C#CCn1cc(N2Cc3nc(-c4cnc(OC)c(OC)c4)ccc3C2=O)cn1 | 0.009 | 11 | 25 | 12 | 
